dFosB activator: mouse delta FosB homodimer activation; activation, % at 25 µM; 340,000 tested, 0.99% active; purified delta FosB, TAMRA-CDK5 oligo fluorescence polarization; percent of positive-control signal above neutral wells; P13346;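 active = mean activation above about 17%, with every replicate also reaching it, limit read from the data, passing the limit was not always enough; inconclusive = only one of the two conditions met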
Target sequence (P13346 whole entry, looked up): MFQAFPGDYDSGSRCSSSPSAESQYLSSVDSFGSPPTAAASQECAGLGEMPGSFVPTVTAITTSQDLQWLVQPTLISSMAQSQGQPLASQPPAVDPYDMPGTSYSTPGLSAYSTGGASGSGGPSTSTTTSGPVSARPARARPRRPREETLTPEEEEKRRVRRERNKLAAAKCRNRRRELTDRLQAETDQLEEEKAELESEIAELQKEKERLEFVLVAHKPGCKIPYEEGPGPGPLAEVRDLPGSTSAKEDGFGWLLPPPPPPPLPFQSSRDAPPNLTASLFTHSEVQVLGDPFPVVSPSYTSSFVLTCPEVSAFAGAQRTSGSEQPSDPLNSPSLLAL
Cneo AK release: causes C. neoformans cell lysis. adenylate kinase release luminescence, 4 h; normalised: neutral wells 0, clomiphene wells 100. 360,000 tested, 0.2% active. lysis activity, % at 15 µM;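 active = mean lysis activity across replicates of at least 80%, whatever share of replicates individually reach that level; inactive = mean lysis activity below 80%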
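Material: C. neoformans cells | Amount: Yeast cell density of 5 × 10^6 cells/mL | Medium: Fresh YPD growth medium | Dosing: Single dose | Times: Static 4 h at 37 °C with compound, 1 h detection | Detection: AK luminescence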
CDK5 p35 inh: blocks human CDK5/p35 kinase activity; Q00535+Q15078; Recombinant CDK5/p35, ADP-Glo luminescence, 60 min; inhibition, % at 10 µM; 330,000 tested, 0.01% active;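 active = highest replicate inhibition of at least 50% and at least 75% of replicates reaching 50%; inconclusive = only one of the two criteria met; inactive = both criteria failed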
Env fusion inh: blocks HIV Env-driven cell-cell fusion. inhibition, % at 12.3 µM. 360,000 tested, 1.1% active. HeLa-JRFL Env/CEM21 cell fusion, luciferase. AID 651610;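 active = mean replicate inhibition score of at least 50 and every replicate individually at or above 50; inconclusive = only one of the two criteria met; inactive = mean below 50 and not all replicates reaching 50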
GSIS activator: GLuc luminescence reporter in INS-1E cells, primary screen for activators of glucose-dependent secretion of insulin; INS-1E GLuc reporter insulin secretion, 2-3 h; activation, % at 16.6 µM; 370,000 tested, 0.61% active; AID 743287;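 active = lowest replicate activation of at least 40%, so every replicate reaches that level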
PAX8 inh HTS: PAX8 transcriptional activity inhibition; RMG-I TPO-luciferase reporter, SteadyGlo, 24 h; inhibition, % at 12.6 µM; 360,000 tested, 1.2% active;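 active = mean replicate inhibition at least 60% with every replicate also reaching 60%; inconclusive = only one of the two criteria is met; inactive = mean below 60% and not all replicates reaching 60%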;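 note: luciferase light reporting Pax8 driven TPO promoter activity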
Of the large screens only hits and unclear results are named; the others gave an inactive call; [ ] = another dose, or the depositor's remark. Sampled rows, rich in hits. Any-hit rate of the full collection: about 2.9%.

CN(C)CCN(C(=O)c1ccc(S(=O)(=O)N(C)c2ccccc2)cc1)c1nc2cc3c(cc2s1)OCO3	none
CC(Oc1cccc(Cl)c1)C(=O)Nc1nc(-c2ccccn2)cs1 (stereo not given)	PAX8 inh HTS 70.5
Cc1ccc(/C=C/C(=O)NC(=S)Nc2ccccc2C(=O)NC2CCCCC2)cc1	none (no result: Env fusion inh, GSIS activator, PAX8 inh HTS)
COc1ccccc1OCCn1cc(/C=C(\C#N)C(=O)NCc2ccco2)c2ccccc21	none
O=C(CSc1nnc(COc2ccc(Cl)cc2)o1)N(c1ccccc1)C1CCS(=O)(=O)C1 (stereo not given)	Env fusion inh 65 (no result: dFosB activator, CDK5 p35 inh)
C=CC[C@@H](CC(=O)N(CCO)Cc1ccccc1)C(=O)N[C@H](C)COC(=O)[C@@H](CC=C)Cc1ccc(F)cc1	none (no result: Env fusion inh, GSIS activator)
CC(=O)N1[C@@H]2Cn3c(ccc(C4=CCCCC4)c3=O)[C@H]1[C@@H](C(=O)NC1CCC1)[C@@H]2CO	none (no result: dFosB activator, CDK5 p35 inh, Env fusion inh)
Cc1ccc(S(=O)(=O)N(C)C[C@@H]2OCCCC[C@H](C)Oc3ccc(NS(=O)(=O)c4ccccc4)cc3C(=O)N([C@H](C)CO)C[C@H]2C)cc1	PAX8 inh HTS 72.3 (no result: dFosB activator, CDK5 p35 inh)
COc1ccc(-c2cc([N+](=O)[O-])ccc2OCC(=O)N(C)CC(=O)Nc2ccc(C)cc2)cc1	Env fusion inh 104
COc1ccc(C(C(=O)NC2CCCCC2)N(C(=O)CCl)c2ccc(OC)cc2)cc1 (stereo not given)	none (no result: Env fusion inh, GSIS activator, PAX8 inh HTS)
CCC(=O)Nc1ccc2c(c1)C(=O)N(C)C[C@H](OC)[C@H](C)CN(CC1CCOCC1)[C@H](C)CO2	none (no result: dFosB activator, CDK5 p35 inh)
C=CCn1cnc2scc(-c3ccc(C)c(C)c3)c2c1=O	none (no result: Cneo AK release)
COc1ccccc1NS(=O)(=O)c1cccc(NC(=O)NCCCl)c1	none (no result: Cneo AK release)
C[C@H](CO)N1C[C@H](C)[C@@H](CN(C)Cc2ccc(Oc3ccccc3)cc2)Oc2c(NC(=O)C3CCOCC3)cccc2C1=O	none (no result: dFosB activator, CDK5 p35 inh)
COc1ccc(NC(=S)NCc2ccc(S(N)(=O)=O)cc2)cc1OC	none
C[C@@H]1CCCCO[C@H](CN(C)C(=O)Nc2ccccc2)[C@H](C)CN([C@@H](C)CO)C(=O)c2cc(NC(=O)Nc3ccc4c(c3)OCO4)ccc2O1	none (no result: dFosB activator, CDK5 p35 inh)
C[C@H](CO)N1C[C@H](C)[C@H](CN(C)S(=O)(=O)c2cn(C)cn2)Oc2ccc(NC(=O)Cc3cn(C)c4ccccc34)cc2CC1=O	none (no result: dFosB activator, CDK5 p35 inh)
O=C(Nc1nc2cc3c(cc2s1)OCCO3)c1ccco1	Env fusion inh 58 (no result: GSIS activator, PAX8 inh HTS)
Cc1cnc(NC(=O)c2ccc3c(c2)OCCO3)s1	PAX8 inh HTS 99
CC1CN(C2=Nc3cccc4cccc2c34)CC(C)O1 (stereo not given)	none
COc1ccc(CCn2c(=N)c(C(=O)NCCN3CCOCC3)cc3c(=O)n4ccccc4nc32)cc1OC	none
Cc1nc2c(ccc3nc(NC(=O)c4ccc5c(c4)OCCO5)sc32)s1	dFosB activator inconclusive (no result: Cneo AK release, Env fusion inh, GSIS activator, PAX8 inh HTS)
CCCNC(=O)N1CCC2(CC1)CN(Cc1ccccc1)[C@@H](CO)c1[nH]c3cc(OC)ccc3c12	none (no result: dFosB activator, Cneo AK release, CDK5 p35 inh, PAX8 inh HTS)
Cc1ccc(S(=O)(=O)N(C)Cc2ccc(C(=O)N/N=C/c3ccc(OC(F)F)cc3OC(F)F)cc2)cc1	Env fusion inh 66 (no result: GSIS activator)
NC(CCc1ccccc1)c1csc(Nc2ccc(C(F)(F)F)cn2)n1 (stereo not given)	GSIS activator 307.7 (no result: dFosB activator, CDK5 p35 inh)
Cc1ccc(NC(=O)CSc2nc3ccccc3c(=O)n2Cc2cccs2)cc1	PAX8 inh HTS 66 (no result: Env fusion inh)
CO[C@H](CN(C)C(=O)c1ccccc1F)[C@@H](C)CN([C@@H](C)CO)S(=O)(=O)c1ccc(Cl)cc1	none (no result: dFosB activator, CDK5 p35 inh, Env fusion inh, PAX8 inh HTS)
C[C@H]1CN([C@@H](C)CO)C(=O)Cc2cc(NC(=O)Nc3ccc4c(c3)OCO4)ccc2O[C@@H]1CN(C)S(=O)(=O)c1cccs1	none (no result: dFosB activator, CDK5 p35 inh)
C[C@@H]1CN([C@H](C)CO)C(=O)c2cc(NC(=O)Nc3ccc(F)cc3)ccc2O[C@@H](C)CCCCO[C@H]1CN(C)C(=O)Nc1ccc(C(F)(F)F)cc1	PAX8 inh HTS 87.0 (no result: dFosB activator, CDK5 p35 inh)
Cc1ccc(S(=O)(=O)SCCCSS(=O)(=O)c2ccc(C)cc2)cc1	GSIS activator 188.9 (no result: Env fusion inh)
CCN(C(=O)C12CC3CC(CC(C3)C1)C2)C1CCS(=O)(=O)C1 (stereo not given)	GSIS activator 59
CCn1c(C)nc2cc(S(=O)(=O)C(F)(F)F)ccc21	GSIS activator 98.5 (no result: Env fusion inh, PAX8 inh HTS)
CCCCC[C@@H](C)N1C[C@H](COCc2ccccc2)Oc2cc(N3CCC[C@H]3C(N)=O)ccc2S1(=O)=O	Env fusion inh 76 (no result: dFosB activator, Cneo AK release, CDK5 p35 inh)
Nc1ncccc1OCc1cccc(C(F)(F)F)c1	none (no result: Cneo AK release)
CCOC(=O)C(C)Oc1cccc2c(=O)n(CC(=O)NCc3ccc(F)cc3)ccc12 (stereo not given)	GSIS activator 42
CC(C)(C)NC(=O)C(c1ccc(C#N)cc1)n1c(=O)c(-c2cc3ccccc3[nH]2)nc2ccccc21 (stereo not given)	PAX8 inh HTS 65.3 (no result: dFosB activator, Cneo AK release, CDK5 p35 inh)
C[C@@H]1CN([C@@H](C)CO)C(=O)c2cc(NS(=O)(=O)c3ccc(F)cc3)ccc2O[C@@H]1CN(C)Cc1ccc(C(F)(F)F)cc1	PAX8 inh HTS 107 (no result: dFosB activator, CDK5 p35 inh)
Cc1ccc(S(=O)(=O)NCc2ccccc2)cc1C(=O)N1CCCCCCC1	Env fusion inh 66
CCC(=O)N1CC(=O)N2[C@H](C1)[C@H](c1ccc(C#CCC(C)C)cc1)[C@@H]2CO	none (no result: dFosB activator, Cneo AK release, CDK5 p35 inh, Env fusion inh)
CCCNC(=O)C[C@H]1C[C@H]2c3cc(NC(=O)Nc4ccc(OC)cc4)ccc3O[C@H]2[C@@H](CO)O1	Cneo AK release 90 (no result: dFosB activator, CDK5 p35 inh, Env fusion inh)
O=C(NCCc1ccccc1)c1coc(=O)c(Br)c1	PAX8 inh HTS 65
CCNc1nc(Oc2ccc(C#N)cc2)cc(C(F)(F)F)n1	GSIS activator 105 (no result: Cneo AK release)
C=CCNC(=O)[C@H]1[C@@H]2C(=O)O[C@@H](c3ccccc3)[C@@H](c3ccccc3)N2[C@@H](c2ccccc2OCCO)[C@]12C(=O)N(C(=O)OCCOC)c1ccccc12	PAX8 inh HTS 82 (no result: dFosB activator, CDK5 p35 inh, GSIS activator)
COc1ccc(-c2n(Cc3ccccc3)c3ccccc3[n+]2Cc2ccccc2)cc1	Env fusion inh 70, PAX8 inh HTS 89 (no result: Cneo AK release)
Cc1noc(C)c1C(=O)NC(C)C12CC3CC(CC(C3)C1)C2 (stereo not given)	none (no result: Cneo AK release)
Cc1noc(C)c1NC(=O)N(C)C[C@H]1OCCCC[C@H](C)Oc2ccc(NC(=O)c3ccccc3)cc2C(=O)N([C@H](C)CO)C[C@@H]1C	Env fusion inh 67.5[16.7 µM] (no result: dFosB activator, CDK5 p35 inh)
CCS(=O)(=O)N1Cc2ccccc2CC1C(=O)Nc1nc(C)cs1 (stereo not given)	none (no result: Cneo AK release)
COc1ccccc1-c1ccc2c(c1)C(C)(Cc1cc(Cl)ccc1C(F)(F)F)C(=O)N2 (stereo not given)	none (no result: dFosB activator, CDK5 p35 inh)
O=C(NCC[C@@H]1CC[C@H](NC(=O)C2CCOCC2)[C@H](CO)O1)Nc1ccc(Cl)cc1	none (no result: dFosB activator, CDK5 p35 inh)
CCN1C(=O)[C@H]2[C@@H](c3ccc(C)cc3)N3C(=O)N(c4cccc(Cl)c4)C(=O)[C@@]3(CC)[C@H]2C1=O	Env fusion inh 95.9
C=CCn1c(SCc2c(C)noc2C)nc2ccccc2c1=O	Env fusion inh 62 (no result: PAX8 inh HTS)
O=C(C[C@@H]1CC[C@H]2[C@@H](COC[C@H](O)CN2S(=O)(=O)c2cccc(F)c2)O1)Nc1ccccc1	none (no result: dFosB activator, CDK5 p35 inh, Env fusion inh, PAX8 inh HTS)
C[C@H]1CN([C@@H](C)CO)C(=O)c2cc(NC(=O)Cn3cnnn3)ccc2O[C@@H]1CN(C)C	none (no result: dFosB activator, CDK5 p35 inh, Env fusion inh)

High-throughput results from PubChem BioAssay.
